# Bioassay records deposited in PubChem by several laboratories.
# VLA-4 inh: inhibition in human VLA-4 binding assay, primary screen, VLA-4 allosteric modulator project, MLPCN library, flow cytometry, VLA-4 expressing cells. hit rate 0.2% among 330,000. ligand binding flow cytometry. inhibition, % (about 7 µM as worked out from the volumes in the protocol). AID 2557, 2010; in the data active means inhibition above about 50%
# TAAR1 antagonist: human TAAR1 antagonists, primary screen, Fluo-8 calcium fluorescence, CHO RD-HGA16 cells | hit rate 1.5% among 360,000 | inhibition, % at 3 µM | Trace amine-associated receptor 1 (Homo sapiens), Q96RJ0 | AID 624466, 2012 | antagonist;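 active means inhibition above a per-plate cutoff, the mean inhibition of test compounds on that plate plus 3 SD, cut at about 49% in these data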;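 further: 0% = DMSO plus EC80 beta-PEA response and 100% = DMSO alone without agonist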
# Target sequence (Q96RJ0 whole entry, looked up): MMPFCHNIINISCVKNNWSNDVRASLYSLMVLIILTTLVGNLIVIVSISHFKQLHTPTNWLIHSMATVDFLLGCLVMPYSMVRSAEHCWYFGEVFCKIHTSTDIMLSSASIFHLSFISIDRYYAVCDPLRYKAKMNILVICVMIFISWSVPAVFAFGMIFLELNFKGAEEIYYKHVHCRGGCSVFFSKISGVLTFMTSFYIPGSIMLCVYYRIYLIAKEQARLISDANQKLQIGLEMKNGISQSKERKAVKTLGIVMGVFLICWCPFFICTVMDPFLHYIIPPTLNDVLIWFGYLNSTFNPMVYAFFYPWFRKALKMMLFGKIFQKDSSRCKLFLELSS
#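 Assay system: CHO-derived RD-HGA16 cells stably expressing human TAAR1 plus Gα16. Timing: 140 s kinetic read after compound, 140 s after agonist. Technique: kinetic Fluo-8 calcium fluorescence measurement. Measure: % inhibition of agonist calcium response.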
# TAAR1 agonist: human TAAR1 agonists, primary screen, Fluo-8 calcium fluorescence, CHO RD-HGA16 cells; Trace amine-associated receptor 1 (Homo sapiens), Q96RJ0; activation, % at 3 µM; vehicle wells 0%, saturating PEA agonist 100%; hit rate 0.99% among 360,000; AID 624467, 2012;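 active means activation above the mean activation of all test compounds in the run plus 3 SD, cut at about 38% in these data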
#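 System: CHO-derived RD-HGA16 cells with stable Gα16 and human TAAR1 / Times: 17-24 h plating, Fluo-8 75 min 37 °C, 30 min RT / Technique: calcium-sensitive Fluo-8 signal, excitation 470-495, emission 515-575 nm / Measure: % activation relative to PEA EC100 response / Benchmarks: DMSO and PEA EC100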
# Rce1 inh: yeast Rce1p protease inhibitors, primary screen, biochemical, fluorescence, cell-free homogeneous; calls only; yeast membranes, quenched prenylated peptide cleavage fluorescence; AID 2563, 2010; hit rate 0.27% among 290,000;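 active means fall in fluorescence gain of 50% or more versus controls, with final raw signal at or below 3038400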;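 further: plate controls were neutral control wells for no effect and wells lacking membranes for full effect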
# Target sequence (Q03530 whole entry, looked up): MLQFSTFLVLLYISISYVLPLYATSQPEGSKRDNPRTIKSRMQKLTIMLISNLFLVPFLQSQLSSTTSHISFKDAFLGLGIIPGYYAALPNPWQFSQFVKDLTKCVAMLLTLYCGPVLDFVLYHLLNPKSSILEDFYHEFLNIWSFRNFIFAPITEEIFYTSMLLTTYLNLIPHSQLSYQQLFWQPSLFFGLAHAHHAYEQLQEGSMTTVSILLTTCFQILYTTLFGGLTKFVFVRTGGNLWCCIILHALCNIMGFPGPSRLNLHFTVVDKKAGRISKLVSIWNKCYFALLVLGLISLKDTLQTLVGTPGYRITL
# Platelet DG rel: inhibitors of platelet dense granule secretion, primary screen, cell-based, MLPCN, human platelets; AID 1663, 2009; hit rate 0.22% among 300,000; human platelet-rich plasma, SFLLRN dense granule ATP release, luminescence; inhibition, %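 (compounds screened at 7.5 µM in platelet-rich plasma)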;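 active means mean replicate score, as percent of positive control, at or above 50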
# TAAR1 nonsel count: nonselective antagonists in TAAR1 counter-screen cells, counter-screen for hTAAR1 antagonist project, cell-based, fluorescence, calcium. inhibition, % at 3 µM. shares compounds with TAAR1 antagonist. counterscreen cell line, antagonist mode. hit rate 77% among 2,400. AID 651780, 2012; in the data active means inhibition above about 22%;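 further: CHO-Ga16 host cells stimulated with ATP at an EC80 level; 0% = agonist EC80 plus vehicle and 100% = vehicle without agonist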
# TAAR1 antag conf: human TAAR1 antagonists, retest of hits, confirmation, cell-based, fluorescence | hit rate 40% among 2,400 | shares compounds with TAAR1 antagonist | TAAR1-expressing cells, fluorescence antagonist read-out | AID 651785, 2012 | inhibition, % at 3 µM; in the data active means inhibition above about 49%;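 further: CHO-Ga16 host cells challenged with agonist PEA near its EC80; 0% = agonist at EC80 plus vehicle and 100% = vehicle with no agonist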
# Ga16 nonsel ag: calcium activation in Ga16-expressing cells, counter-screen for TAAR1 antagonist project, cell-based, fluorescence. shares compounds with TAAR1 antagonist. agonist counterscreen. activation, % at 3 µM. hit rate 18% among 2,400. AID 651953, 2012; in the data active means activation above about 12%;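 further: 0% = vehicle wells and 100% = saturating stimulus response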
# TAAR1 ag count: TAAR1 activation by candidate antagonists – cell-based, fluorescence, counter-screen for TAAR1 antagonist project | AID 651955, 2012 | shares compounds with TAAR1 antagonist | hTAAR1 cell line, agonist mode | hit rate 2% among 2,400 | activation, % at 3 µM; in the data active means activation above about 37%;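 further: CHO cells stably expressing TAAR1 with calcium dye readout; 0% = DMSO vehicle and 100% = full agonist response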
# Active calls of the source: *; i = inactive; . = no result shown. Shown are actives, neighbours in structure and some others; about 2.6% of the full set was active somewhere.
SMILES,VLA-4 inh,TAAR1 antagonist,TAAR1 agonist,Rce1 inh,Platelet DG rel,TAAR1 nonsel count,TAAR1 antag conf,Ga16 nonsel ag,TAAR1 ag count
COC(=O)C1=C(C)N(C)C(=NCc2cccc(C(F)(F)F)c2)NC1c1ccccc1 (stereo not drawn),.,-3.2,8.4,.,.,.,.,.,.
CN(c1ccccc1)S(=O)(=O)c1cccc(NC(=O)c2cc(=O)c3ccccc3o2)c1,7.7,74.3*,19.0,i,6.1,40.3*,56.6*,11.5*,7.0
COc1ccc(-c2coc3c(C(=O)Nc4cccc(C(C)=O)c4)cccc23)c(C)c1,.,57.2*,0.7,.,.,30.9*,30.8,0.9,-1.4
COc1ccc(C(=O)Nc2cccc(NC(=O)c3cccs3)c2)cc1OC,-1.4,62.1*,16.2,i,0.8,25.5*,29.4,7.1,2.7
O=C(c1cccnc1)N1N=C(c2cccs2)CC1c1ccc(F)cc1 (stereo not drawn),-12.7,-8.5,10.8,i,-1.6,.,.,.,.
CC(C)C(=O)N1CCN(c2ccc(NC(=O)c3cccs3)cc2Cl)CC1,15.9,29.8,22.6,i,26.3,.,.,.,.
CC(=O)c1ccc(OCCCC(=O)Nc2cc(Cl)ccc2-n2cncn2)cc1,12.5,-24.0,1.3,i,-11.8,.,.,.,.
Cc1cccc(C)c1OCC(=O)Nc1cccc(-c2nnc(-c3ccccc3)o2)c1,12.1,-2.5,12.2,i,1.2,.,.,.,.
CN=CC1=C(O)c2ccccc2C1=O,8.0,-12.6,0.2,i,0.3,.,.,.,.
O=[N+]([O-])c1cc(-n2cccc2)ccc1N1CCOCC1,12.8,59.6*,13.1,i,4.1,27.5*,39.9,10.3,10.9
O=C(N/N=C/c1sc(=O)n(Cc2ccc(Br)cc2)c1Cl)c1ccco1,29.6,81.2*,26.6,i,-2.5,39.0*,77.3*,17.0*,26.7
COc1ccccc1C(=O)Nc1ccc(S(=O)(=O)N2CCCCC2c2cccnc2)cc1 (stereo not drawn),13.7,15.8,5.2,i,5.2,.,.,.,.
O=[N+]([O-])c1cccc(COc2ccccc2CN2CCCC2)c1,.,15.9,-0.4,.,.,.,.,.,.
Cc1cc(Cl)c2oc(C(=O)N3CCOCC3)c(C)c2c1,.,-4.1,0.2,.,.,.,.,.,.
O=C(CN(c1ccc2c(c1)OCCO2)S(=O)(=O)c1ccccc1)NCc1ccc(Cl)cc1,6.8,74.8*,14.4,i,-0.9,26.1*,61.7*,8.9,11.7
CC(=O)c1ccc(NC(=O)c2ccc(NC(=O)CCS(=O)(=O)c3cccs3)cc2)cc1,10.9,86.5*,15.8,i,-5.6,39.8*,64.2*,14.7*,18.4
O=C(Nc1cccc(-c2nc3ccccc3[nH]2)c1)c1ccccn1,1.8,50.7*,9.4,i,-4.6,18.8,27.1,4.5,4.4
Cc1c(C(=O)N(Cc2ccccc2)C(C)C)oc2ccc(S(=O)(=O)N3CCOCC3)cc12,9.6,79.9*,10.8,i,8.4,32.7*,60.8*,13.5*,11.2
CCN(CC)S(=O)(=O)c1ccc2[nH]cc(C(=O)NCCC3=CCCCC3)c(=O)c2c1,-3.5,67.0*,11.4,i,10.9,32.2*,32.9,6.1,5.2
C#Cc1ccc([C@H]2C=C(C(=O)N3CCN(Cc4ccccc4)CC3)O[C@@H](OCC)[C@@H]2CCCO)cc1,.,30.8,8.6,i,10.7,.,.,.,.
O=C(CSc1nncs1)NC1CCCCCCC1,-3.6,5.7,0.4,.,.,.,.,.,.
O=C(C(=O)N1CCC(CNC(=O)C2COc3ccccc3O2)CC1)c1cccs1 (stereo not drawn),.,5.7,1.1,.,.,.,.,.,.
COc1ccc2oc(C(=O)OCC(=O)NC(C)(C#N)C3CC3)c(C)c2c1 (stereo not drawn),5.2,-5.3,3.0,i,7.9,.,.,.,.
COc1cc(C(C)=O)ccc1OCC(=O)Nc1ccc(S(=O)(=O)N2CCCCC2)cc1,.,19.4,5.8,.,.,.,.,.,.
COC(=O)c1ccc(OCC(=O)Nc2ccccc2C(=O)NC2CC2)cc1,-18.6,62.5*,18.2,.,.,30.2*,48.3,9.8,8.2
SMILES,VLA-4 inh,TAAR1 antagonist,TAAR1 agonist,Rce1 inh,Platelet DG rel,TAAR1 nonsel count,TAAR1 antag conf,Ga16 nonsel ag,TAAR1 ag count
Cn1cccc1C(=O)NC(=O)COC(=O)c1ccc(O)cc1,-6.6,2.1,10.8,i,-2.3,.,.,.,.
Cc1cc(CNC(=O)c2cc(-c3ccccc3)nc3ccccc23)nn1C,-3.4,51.9*,7.7,i,19.5,23.6*,43.1,10.3,9.1
C[C@@H]1CN(S(=O)C(C)(C)C)[C@H](CCO)/C1=C\c1ccccc1 (stereo partly drawn),.,5.4,0.5,.,.,.,.,.,.
CCC(=O)N1CCN(c2ccc(NC(=O)COc3ccccc3[N+](=O)[O-])cc2)CC1,-2.2,86.4*,21.3,i,-1.8,31.9*,57.2*,13.9*,14.5
O=[N+]([O-])c1ccc(-n2ccnc2)cc1,20.7,-18.8,0.2,i,-6.5,.,.,.,.
Cc1ccc(NC(=O)CSc2nnc(-c3ccoc3C)n2CCCN(C)C)cc1Cl,8.6,-3.1,-0.2,.,20.6,.,.,.,.
O=C(Nc1c2c(nn1-c1ccc([N+](=O)[O-])cc1)CS(=O)(=O)C2)c1ccco1,-0.8,-28.2,2.0,i,-7.3,.,.,.,.
CC(=O)OC1CC2(C)/C(=N\O)CCC2C2CCc3cc(O)ccc3C12 (stereo not drawn),4.4,27.5,10.6,i,3.5,.,.,.,.
O=C(Nc1ccccc1F)c1ccc(C(=O)c2ccccc2)cc1,-1.1,-8.8,0.5,i,14.9,.,.,.,.
CC1CCCCC12NC(=O)N(CC(=O)OCC(=O)Nc1ccc(F)cc1[N+](=O)[O-])C2=O (stereo not drawn),10.9,76.4*,20.6,.,.,32.0*,53.0*,10.1,13.9
Cn1cccc1/C=N\NC(=O)C1COc2ccc(C(C)(C)C)cc2O1 (stereo not drawn),28.0,50.7*,0.5,i,9.7,24.6*,39.3,6.8,1.2
